Measured values published in ChEMBL document CHEMBL1123667, “Molecular modification of anticholinergics as probes for muscarinic receptors. 1. Amino esters of alpha-substituted phenylacetic acid and related analogues” (J Med Chem, 1987).

Columns and labels:
[1] = target: Muscarinic acetylcholine receptor; assay: Affinity for the Muscarinic acetylcholine receptor; type: protein assay, Rattus norvegicus
[2] = species: Rattus norvegicus; assay: Potency (isolated rat ileum) relative to adiphenine was determined.; type: functional
[3] = species: Cavia porcellus; assay: Antispasmodic activity against isolated guinea pig ileum with metacholine as a spasmogen according to the method of Magnus.; type: functional; conditions: read-out: ID50 (the source's name)
Summary of the method: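 Guinea pig ileum segment in a 25-mL organ bath of Tyrode solution at 37 °C, gassed with 5% CO2–95% O2, equilibrated about 30 min. Repeated standard methacholine chloride challenges (4 × 10^-6 M) confirm a consistent response. Percent inhibition of contraction is measured and ID50 is taken by linear regression.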

[4] = species: Cavia porcellus; assay: Potency (isolated guinea pig ileum) relative to adiphenine was determined.; type: functional
[5] = target: Muscarinic acetylcholine receptor; assay: pA2 value represents the affinity for the Muscarinic acetylcholine receptor and was calculated according to the Ariens and Van Rossum; type: protein assay
Summary of the method: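 Terminal ileum from male Sprague-Dawley rats (250–300 g) killed by cervical dislocation, in a 10-mL bath of Tyrode solution at 35 °C gassed with 95% O2/5% CO2, equilibrated ≥30 min. Cumulative ACh 0.05–1.0 μg/mL at 3-min intervals gives the control curve. After washout and 30 min, compound is added; 10 min later ACh 1–300 μg/mL is given cumulatively. Contraction is read in mm. pA2 = pAx + log(x − 1), with x the ACh EC50 ratio, by linear regression over two or more experiments at four or more dose levels.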

Row | pA2 [1] | IC50 ([3]; Cavia porcellus, Ileum) | IC50 [3] | pA2 [5] | Structure (SMILES) | Relative potency [2] | Relative potency [4]
1 | 7.13 | – | – | – | CCN(CC)CCO[C@@H]1CCCC[C@@H]1c1ccccc1.Cl (relative stereo) | 0.47 | –
2 | 5.86 | – | – | – | C=C(C(=O)OCCN(CC)CC)c1ccccc1.Cl | 0.03 | –
3 | – | – | 1100 nM | – | CCN(CC)CCOC(=O)C(CCCCO)c1ccccc1.Cl (racemic) | – | 0.67
4 | – | 1200 nM | – | – | CCCC(C(=O)OCCN(CC)CC)(c1ccccc1)c1ccccc1.Cl [PROADIFEN HYDROCHLORIDE] | – | 0.62
5 | – | – | 210 nM | – | CCN(CC)CCOC(=O)C(CO)c1ccccc1.Cl (single isomer, unassigned; (+)) | – | 3.52
6 | – | – | 70 nM | 7.13 | CCN(CC)CCOC(=O)C(CO)c1ccccc1.Cl (racemic) | 0.48 | 10.57
7 | 7.4 | – | 31 nM | – | CCN(CC)CCOC(=O)C(CO)c1ccccc1.Cl (single isomer, unassigned; (-)) | 0.91 | 23.87
8 | – | 1300 nM | – | – | CCN(CC)CCOC(=O)C(c1ccccc1)(c1ccccc1)C(C)C.Cl | – | 0.57
9 | 6.38 | – | – | – | CCN(CC)CCO[C@H]1CCCC[C@@H]1c1ccccc1.Cl (relative stereo) | 0.09 | –
10 | 6.42 | – | – | – | CCN(CC)CCOC(=O)C(COS(=O)(=O)c1ccc(C)cc1)c1ccccc1.Cl (single isomer, unassigned; (-)) | 0.09 | –
11 | – | 1000 nM | – | – | CCN(CC)CCOC(=O)C(CCCCO)c1ccccc1.Cl (single isomer, unassigned; (+)) | – | 0.74
12 | 6.67 | – | – | – | CCN(CC)CCOC(=O)C(COS(=O)(=O)c1ccc(C)cc1)c1ccccc1.Cl (single isomer, unassigned; (+)) | 0.17 | –
13 | – | 2600 nM | – | – | CCCCC(C(=O)OCCN(CC)CC)(c1ccccc1)c1ccccc1.Cl | – | 0.28
14 | 6.63 | 330 nM | – | – | CCN(CC)CCOC(=O)C(CC)(c1ccccc1)c1ccccc1.Cl | 0.15 | 2.24
15 | – | 1200 nM | – | – | CCN(CC)CCOC(=O)C(CC(C)C)(c1ccccc1)c1ccccc1.Cl | – | 0.62
16 | 7.45 | 740 nM | – | – | CCN(CC)CCOC(=O)C(c1ccccc1)c1ccccc1.Cl [ADIPHENINE HYDROCHLORIDE] | 1 | 1

Row | Structure (SMILES) | pA2 [1] | IC50 ([3]; Cavia porcellus, Ileum) | IC50 [3] | pA2 [5] | Relative potency [2] | Relative potency [4]
17 | CCN(CC)CCOC(=O)C(C)(c1ccccc1)c1ccccc1.Cl | 8.4 | 53 nM | – | – | 9 | 14
